For this assay, the system named is MC38-hPD-L1 tumors. Put plainly: MC38-hPD-L1 tumor model in humanized PD-1 mice. The class given is in vivo, mouse. To be noted: 10 mg/kg i.p.; p<0.001. In outline:
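Male C57BL/6N humanized PD-1 mice receive 1×10^6 MC38-hPD-L1 cells s.c. in the right flank. At day 12 (~60 mm3) they are randomized into 3 groups (N=6). Dosing is 10 mg/kg i.p. daily for 10 doses, or atezolizumab 10 mg/kg i.p. three times weekly, both over days 12–22. Tumour (X2Y0.5, caliper) and body weight are measured every 3 days. At day 30, tumours are enzymatically digested and analysed by flow cytometry.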

The record followed here is publication PMC9310269 (Journal for Immunotherapy of Cancer, 2022).

Turning to “atezolizumab: clinically relevant anti-PD-L1 antibody control in vivo”, the tumor growth inhibition result is on record as “significant”.
